According to the array DNA melting data of Ke et al. (doi:10.1101/2024.01.08.574731):

Columns and labels:
[1] = folding enthalpy; higher = less favourable; fluorescence melt of hairpins on a sequencing array, two-state fit; conditions: sodium 0.088 M
Procedure, shortened: (§1)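 Cy3 fluorescence of library hairpins on a sequenced MiSeq flow cell, with annealed Cy3 and quencher oligos, was imaged in 50 mM Na-HEPES pH 8.0, 25 mM NaCl in 2.5 °C steps up to 60 °C. Signals were normalised to pre-quench Cy3 and to control variants. Melting temperature and folding enthalpy came from bootstrapped two-state fits, inverse-variance combined over four replicates. Fitted temperatures were raised by 9.35 °C to match UV melts.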

[2] = melting temperature; fluorescence melt of hairpins on a sequencing array, two-state fit, raised by 9.35 °C to match UV melts; conditions: sodium 0.088 M
Procedure, shortened: as §1

Sequence | folding enthalpy [1] [kcal/mol] | Tm [2] [°C]
GTGAATCGAAAGATGCAC (((.(((....))).))) | -31.4 | 50.3
GTGACAGCGAAAGCTCAC (((..(((....)))))) | -21.6 | 41.4
GTGACCCCGAAAGGGCAC (((..(((....)))))) | -24.9 | 50.8
GTGACCCGAAAGGGCCAC (((.(((....))).))) | -41 | 59.5
GTGACCGAAAGGTATCAC ((((((....)))..))) | -14.8 | 39.7
GTGACCGAAAGGTCCAC ((((((....))).))) | -11.3 | 47.1
GTGACCGAAAGGTTGCAC ((((((....)))..))) | -13.8 | 42.2
GTGACCGGAAACGGTCGC (.(((((....))))).) | -19.9 | 63.5
GTGACTACGAAAGTACAC (((..(((....)))))) | -6.75 | 29.3
GTGACTCGAAAGAGACAC (((.(((....))).))) | -32.1 | 54.3
GTGACTGCGAAAGCACAC (((..(((....)))))) | -8.82 | 38.8
GTGACTGGAAACGGTCAC (((((.(....).))))) | -49.6 | 53.2
GTGAGATCGAAAGATCAC (((..(((....)))))) | -17.6 | 45.6
GTGAGCCCGAAAGGGCAC (((..(((....)))))) | -11.2 | 52.5
GTGAGCGAAAGCTCCCAC ((((((....)))..))) | -8.27 | 36.4
GTGAGCGAAAGCTGACAC ((((((....)))..))) | -16.6 | 41.2
GTGAGCGAAAGCTGGCAC ((((((....)))..))) | -9 | 43
GTGAGCGAAAGCTTCCAC ((((((....)))..))) | -15.2 | 28.7
GTGAGCGAAAGCTTGCAC ((((((....)))..))) | -7.82 | 51.4
GTGAGGCGAAAGCCCAC (((.(((....)))))) | -18.4 | 61.8
GTGAGGGAAACCTCAC ((((((....)))))) | -31.7 | 60.2
GTGAGGGGAAACCCTTGC (..((((....))))..) | -16.4 | 38.7
GTGAGGGGAAACTCTCAC (((((.(....).))))) | -32 | 49.4

Sequence | folding enthalpy [1] [kcal/mol] | Tm [2] [°C]
GTGAGGTCGAAAGACCAC (((..(((....)))))) | -13 | 48.9
GTGAGTACGAAAGTACAC (((..(((....)))))) | -16.3 | 42.2
GTGAGTCGAAAGACCCAC (((.(((....))).))) | -29.4 | 49.3
GTGAGTGGAAACACCCAC (((.(((....))).))) | -31.4 | 43.2
GTGAGTGGAAACGCTTAC ((.((.(....).)).)) | -16.2 | 33.1
GTGATCACGAAAGTGCAC (((..(((....)))))) | -12.5 | 30.7
GTGATCGAAAGATAGCAC ((((((....)))..))) | -15.6 | 28.3
GTGATCGAAAGATCCAC ((((((....))).))) | -13.3 | 43.9
GTGATCGAAAGATCCCAC ((((((....)))..))) | -10.7 | 32.4
GTGATCGAAAGATTCAC ((((((....))).))) | -24.1 | 43.4
GTGATCGGAAACAATCAC (((((.(....).))))) | -32.9 | 36.3
GTGATGCGAAAGCAACAC (((.(((....))).))) | -33.4 | 56.4
GTGATGCGAAAGCACCAC (((.(((....))).))) | -29.2 | 54.2
GTGATGGGAAACCACCAC (((.(((....))).))) | -29.7 | 42.3
GTGATGGGAAACCGTTAC ((.(.((....)).).)) | -18.6 | 31
GTGATTCGAAAGAACCAC (((.(((....))).))) | -33.2 | 44.8
GTGATTGAAAAATCAC ((((((....)))))) | -29.5 | 51.7
GTGCAAACGAAAGTTCAC (((..(((....)))))) | -7.78 | 33.2
GTGCAACCGAAAGGTCAC (((..(((....)))))) | -16.6 | 40.1
GTGCAACGAAAGTTCCAC (((.(((....))).))) | -10.3 | 38.1
GTGCAAGGAAACCTGCAC (((((.(....).))))) | -35.9 | 51.4
GTGCAAGGAAACTTACAC (((.(((....))).))) | -21.5 | 34.8
GTGCAAGGAAACTTGCAC (((((((....))))))) | -31.8 | 65.8

Sequence | folding enthalpy [1] [kcal/mol] | Tm [2] [°C]
GTGCAAGGAAACTTGTAC ((.((((....)))).)) | -32.5 | 45
GTGCAATCGAAAGATCAC (((..(((....)))))) | -14 | 30
GTGCACACGAAAGTGCAC (((..(((....)))))) | -30.8 | 60
GTGCACCCGAAAGGGCAC (((..(((....)))))) | -23.9 | 52.1
GTGCACGAAAGTGCCAC ((((((....))).))) | -8.14 | 54.5
GTGCACGAAAGTGGGCAC ((((((....)))..))) | -22.6 | 52.6
GTGCACGAAAGTGGTCAC ((((((....)))..))) | -15.9 | 40.2
GTGCACGGAAACATGCAC (((((.(....).))))) | -34.6 | 47.9
GTGCACGGAAACGTGTGC (..((((....))))..) | -27.7 | 50.2
GTGCAGGAAACTGCAC ((((((....)))))) | -35.9 | 68.2
GTGCAGGCGAAAGCCCAC (((..(((....)))))) | -10.8 | 48.9
GTGCAGGGAAACCTGTAC ((.((((....)))).)) | -36.1 | 49.6
GTGCAGGGAAACTTGCAC (((((.(....).))))) | -40.7 | 52.5
GTGCATCGAAAGATTCAC (((.(((....))).))) | -30.1 | 43.4
GTGCATGCGAAAGCACAC (((..(((....)))))) | -12.2 | 46.3
GTGCATGGAAACATGCGC (.(((((....))))).) | -21.5 | 56.9
GTGCATGGAAACATGTAC ((.((((....)))).)) | -31.7 | 48.7
GTGCATGGAAACGTGTAC ((.((.(....).)).)) | -17.6 | 38.6
GTGCCACCGAAAGGTCAC (((..(((....)))))) | -9.49 | 50.5
GTGCCAGGAAACTGGCGC (.(((((....))))).) | -22.8 | 62
GTGCCAGGAAACTGGTAC ((.((((....)))).)) | -29.9 | 53.8
GTGCCCGGAAACGAGCAC ((((.((....)).)))) | -41.2 | 52.8
GTGCCCGGAAACGGACAC (((.(((....))).))) | -50.2 | 53.8

Sequence | folding enthalpy [1] [kcal/mol] | Tm [2] [°C]
GTGCCGCGAAAGCGACAC (((.(((....))).))) | -34.4 | 65.7
GTGCCGCGAAAGCGCAC (((.(((....)))))) | -21.1 | 69
GTGCCTGGAAACAAGCAC ((((.((....)).)))) | -24.6 | 42.7
GTGCCTGGAAACAGGCGC (.(((((....))))).) | -20.3 | 65
GTGCGACGAAAGTCCCAC (((.(((....))).))) | -30.8 | 47.4
GTGCGACGAAAGTCTCAC (((.(((....))).))) | -41.1 | 50.5
GTGCGAGGAAACTCACAC (((.(((....))).))) | -34.2 | 45.8
GTGCGAGGAAACTCGTAC ((.((((....)))).)) | -31.6 | 53.4
GTGCGCGAAAGCGCTCAC ((((((....)))..))) | -7.75 | 40.4
GTGCGCGAAAGCGGACAC ((((((....)))..))) | -11.1 | 63.7
GTGCGCGGAAACGCACAC (((.(((....))).))) | -19.2 | 65.5
GTGCGCGGAAACGTGCGC (.((.((....)).)).) | -25.9 | 59
GTGCGGCGAAAGCCCAC (((.(((....)))))) | -20.7 | 57.6
GTGCGGCGAAAGCCTCAC (((.(((....))).))) | -29.4 | 53.8
GTGCGGGCGAAAGCCCAC (((..(((....)))))) | -10.3 | 62.1
GTGCGGGGAAACCCACAC (((.(((....))).))) | -37.9 | 51.6
GTGCGGGGAAACCCGTAC ((.((((....)))).)) | -27.4 | 59.1
GTGCGTGGAAACACGTGC (..((((....))))..) | -18.4 | 51.5
GTGCTAACGAAAGTTCAC (((..(((....)))))) | -7.2 | 25.4
GTGCTACGAAAGTATCAC (((.(((....))).))) | -35.5 | 44.6
GTGCTAGCGAAAGCTCAC (((..(((....)))))) | -9.59 | 42.1
GTGCTAGGAAACTAGTGC (..((((....))))..) | -30.2 | 39.1
